In ChEMBL document CHEMBL1148449, “Discovery, modeling, and human pharmacokinetics of N-(2-acetyl-4,6-dimethylphenyl)-3-(3,4-dimethylisoxazol-5-ylsulfamoyl)thiophene-2-carboxamide (TBC3711), a second generation, ETA selective, and orally bioavailable endothelin antagonist” (J Med Chem, 2004):
Where a SMILES comes first, the peptide text is derived from it. [ ]: non-standard residue; d: D form. The star is where a group is joined. Piperazinyl(4-Ph) = c1ccc(N2CCN(*)CC2)cc1; dGly(2-thienyl) = N[C@@H](C(=O)O)c1cccs1

Experiments:
Endothelin-1 receptor [1] = target: T1, Endothelin-1 receptor (Homo sapiens, UniProt P25101); experiment: Displacement of [125I]ET-1 from Endothelin A receptor
T1 sequence (P25101 whole entry): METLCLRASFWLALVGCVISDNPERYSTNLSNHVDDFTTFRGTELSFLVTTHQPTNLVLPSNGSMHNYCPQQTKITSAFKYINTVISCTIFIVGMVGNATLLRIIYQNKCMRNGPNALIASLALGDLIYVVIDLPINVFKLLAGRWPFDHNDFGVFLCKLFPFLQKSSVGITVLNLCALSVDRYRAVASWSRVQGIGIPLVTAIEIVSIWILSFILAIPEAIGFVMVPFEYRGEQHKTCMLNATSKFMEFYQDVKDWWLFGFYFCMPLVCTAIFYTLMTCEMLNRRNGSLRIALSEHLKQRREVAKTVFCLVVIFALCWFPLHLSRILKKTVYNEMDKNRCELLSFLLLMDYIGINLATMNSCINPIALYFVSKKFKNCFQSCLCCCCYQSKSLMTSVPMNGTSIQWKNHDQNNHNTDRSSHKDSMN

[2] = target: Endothelin-1 receptor (Homo sapiens) (UniProt P25101); experiment: Selectivity towards endothelin A receptor in human.
[3] = Half life period was determined; type: ADME, organism-based; settings: rat, in vivo
Method in brief: (§1)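 Rats given 50 mg/kg orally. Plasma was separated at once by centrifugation and stored at -80 °C. Proteins were precipitated with acetonitrile and drug measured by HPLC to give Cmax, AUC and t1/2.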

[4] = Cmax in rat plasma after oral dose (50 mg/Kg); type: ADME, organism-based; set-up: dose 50 mg/Kg, route oral; method in brief: as §1
[5] = Compound was evaluated for area under the curve expressed as (h*ug/ml); type: ADME, organism-based; set-up: concentration or dose not given beside the values; settings: rat, in vivo; method in brief: as §1
[6] = Compound was evaluated for oral bioavailability in rats; settings: rat, in vivo
[7] = target: Endothelin receptor (Rattus norvegicus) (UniProt P26684+P21451); experiment: Selectivity for endothelin A receptor over endothelin receptor B; type: protein assay
Endothelin receptor (Rattus norvegicus), sequence (P21451 whole entry, looked up, one chain of several): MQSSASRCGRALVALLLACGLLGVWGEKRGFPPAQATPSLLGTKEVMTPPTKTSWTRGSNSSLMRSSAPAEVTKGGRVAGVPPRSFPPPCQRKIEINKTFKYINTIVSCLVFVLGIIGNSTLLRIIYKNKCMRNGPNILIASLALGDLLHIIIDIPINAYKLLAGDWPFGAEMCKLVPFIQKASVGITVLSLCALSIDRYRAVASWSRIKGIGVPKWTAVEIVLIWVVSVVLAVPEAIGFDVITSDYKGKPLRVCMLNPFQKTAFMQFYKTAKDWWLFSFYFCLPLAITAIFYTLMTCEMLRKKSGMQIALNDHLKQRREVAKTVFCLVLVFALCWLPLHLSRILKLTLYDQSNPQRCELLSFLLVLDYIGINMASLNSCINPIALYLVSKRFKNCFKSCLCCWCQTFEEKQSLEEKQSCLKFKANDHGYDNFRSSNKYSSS

[8] = Half life period was evaluated in rat; 0.5-1.0; type: ADME, organism-based; settings: in vivo
Endothelin-1 receptor [9] = target: T2, Endothelin-1 receptor (Rattus norvegicus, UniProt P26684); experiment: Binding affinity towards Endothelin A receptor
T2 sequence (P26684 whole entry): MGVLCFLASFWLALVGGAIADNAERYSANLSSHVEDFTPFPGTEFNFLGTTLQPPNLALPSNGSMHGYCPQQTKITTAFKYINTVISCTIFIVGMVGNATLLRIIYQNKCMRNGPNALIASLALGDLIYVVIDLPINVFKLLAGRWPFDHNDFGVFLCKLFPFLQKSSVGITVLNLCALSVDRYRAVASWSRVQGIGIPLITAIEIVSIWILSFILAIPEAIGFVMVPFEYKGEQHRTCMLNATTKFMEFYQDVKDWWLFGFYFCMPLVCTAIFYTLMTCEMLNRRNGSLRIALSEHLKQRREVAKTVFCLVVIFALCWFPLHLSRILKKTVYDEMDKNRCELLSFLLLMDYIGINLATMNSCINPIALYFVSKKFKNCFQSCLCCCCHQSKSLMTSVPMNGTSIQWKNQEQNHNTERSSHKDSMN

[10] = Maximal plasma concentration in rat after oral administration at 50 mg/kg; type: ADME, organism-based; set-up: dose 50 mg/kg, route oral; method in brief: as §1
[11] = target: T3, Endothelin-1 receptor (Rattus norvegicus) (UniProt P26684); experiment: Selectivity towards endothelin A receptor in rat.
T3 sequence (whole entry): T2 sequence (P26684 whole entry)

Compound	IC50 (Endothelin-1 receptor [1]) [nM]	Selectivity [2]	half-life [3] [min]	Cmax [4] [ng/mL]	AUC [5] [ng·h/mL]	other results
CCC(=O)c1c(C)c(C)cc(C)c1NC(=O)c1sccc1S(=O)(=O)Nc1onc(C)c1Cl	0.03	216000	88.2	13000	24300	–
CCCCN(CCCC)C(=O)CN1C[C@H](c2ccc3c(c2)OCO3)[C@@H](C(=O)O)[C@@H]1c1ccc(OC)cc1	–	–	–	–	–	bioavailability [6]: 60%
Cc1cc(C)c(NC(=O)c2sccc2S(=O)(=O)Nc2onc(C)c2C)c(C#N)c1C	0.08	328000	318	85800	667000	–
Cc1cc(C)c(S(N)(=O)=O)c(C)c1NC(=O)c1sccc1S(=O)(=O)Nc1onc(C)c1Cl	–	–	–	2900	–	–
CC(C)C[C@@H]1NC(=O)[C@@H](c2cccs2)NC(=O)[C@H](CC(=O)[O-])NC(=O)[C@H](CC(=O)N2CCN(c3ccccc3)CC2)NC(=O)[C@@H](CC(=O)[O-])NC(=O)[C@@H](Cc2c[nH]c3ccccc23)NC1=O.[Na+].[Na+] (cyclo(D(Piperazinyl(4-Ph))D[dGly(2-thienyl)]L[dW][dD]))	–	–	–	–	–	Selectivity [7]: 540; half-life [8]: 60 min
Cc1cc(C)c(NC(=O)c2sccc2S(=O)(=O)Nc2onc(C)c2Cl)c(C)c1	0.15	7000	–	–	–	–
COc1c(C)cc(C)c(NC(=O)c2sccc2S(=O)(=O)Nc2onc(C)c2Cl)c1C	–	–	–	4000	–	–
C/C(=N\O)c1cc(C)cc(C)c1NC(=O)c1sccc1S(=O)(=O)Nc1onc(C)c1Cl	0.02	24500	312	6920	39500	–
CC(C)C[C@@H]1NC(=O)[C@@H](C(C)C)NC(=O)[C@@H]2CCCN2C(=O)[C@@H](CC(=O)O)NC(=O)[C@@H](Cc2c[nH]c3ccccc23)NC1=O [BQ-123] (cyclo(L[dW][dD]P[dV]))	22	–	–	–	–	Selectivity [7]: 818
CCC(=O)c1cc(C)cc(C)c1NC(=O)c1sccc1S(=O)(=O)Nc1onc(C)c1Cl	0.06	214000	–	–	–	–
Cc1cc(C)c(OC2CC2)c(C)c1NC(=O)c1sccc1S(=O)(=O)Nc1onc(C)c1Cl	–	–	–	6100	–	–
Cc1cc(C)c(NC(=O)c2sccc2S(=O)(=O)Nc2onc(C)c2Cl)c(S(C)(=O)=O)c1	0.03	325000	102	–	28200	Cmax [10]: 10300 ng/mL
Cc1cc(C)c(N(C)C)c(C)c1NC(=O)c1sccc1S(=O)(=O)Nc1onc(C)c1Cl	–	–	–	3200	–	–
CO/N=C(\C)c1cc(C)cc(C)c1NC(=O)c1sccc1S(=O)(=O)Nc1onc(C)c1Cl	0.04	56000	72	13800	33500	–
Cc1cc(C)c(NC(=O)c2sccc2S(=O)(=O)Nc2onc(C)c2Cl)c(C(=O)N(C)CC(C)(C)C)c1	0.68	15900	–	–	–	–
CCCCc1ccc2c(n1)[C@@H](c1ccc(OC)cc1C[C@H](C)C(=O)O)[C@H](C(=O)O)[C@H]2c1ccc2c(c1)OCO2	–	–	–	–	–	Ki (Endothelin-1 receptor [9]): 0.034 nM; bioavailability [6]: 40%; Selectivity [7]: 3
Cc1cc(C)c(NS(C)(=O)=O)c(C)c1NC(=O)c1sccc1S(=O)(=O)Nc1onc(C)c1Cl	–	–	–	2800	–	–
CCCc1c(O)c(C(C)=O)cc(C(C)=O)c1NC(=O)c1sccc1S(=O)(=O)Nc1onc(C)c1Cl	12.4	–	–	–	–	Selectivity [11]: 1000

Compound	IC50 (Endothelin-1 receptor [1]) [nM]	Selectivity [2]	half-life [3] [min]	Cmax [4] [ng/mL]	AUC [5] [ng·h/mL]	other results
CC(=O)c1c(C)c(C)cc(C)c1NC(=O)c1sccc1S(=O)(=O)Nc1onc(C)c1Cl	0.02	1.18e+06	101	10800	53800	–
Cc1cc(C)c(NC(=O)c2sccc2S(=O)(=O)Nc2onc(C)c2Cl)c(C(=O)C(C)C)c1	0.11	–	–	59200	–	Selectivity [11]: 144000
Cc1cc(C)c(NC(=O)c2sccc2S(=O)(=O)Nc2onc(C)c2Cl)c(C(=O)C2CCCCC2)c1	1.37	13000	–	–	–	–
COc1cc(OC)nc(O[C@H](C(=O)O)C(OC)(c2ccccc2)c2ccccc2)n1	–	–	–	–	–	Ki (Endothelin-1 receptor [9]): 6 nM; Selectivity [7]: 60
CC(=O)c1cc(C)cc(C)c1NC(=O)c1sc(C)cc1S(=O)(=O)Nc1onc(C)c1Cl	0.21	4500	162	68900	327000	bioavailability [6]: 49%
Cc1cc(C)c(NC(=O)c2sccc2S(=O)(=O)Nc2onc(C)c2Cl)c(C)c1C#N	–	–	–	17300	–	–
Cc1cc(C)c(NC(=O)c2sccc2S(=O)(=O)Nc2onc(C)c2Cl)c(C(=O)C2CC2)c1	0.03	331000	324	53400	365000	–
Cc1cc(C)c(NC(=O)c2sccc2S(=O)(=O)Nc2onc(C)c2Cl)c(Cl)c1	0.09	166000	156	47500	172000	–
Cc1cc(C)c(NC(=O)c2sccc2S(=O)(=O)Nc2onc(C)c2Cl)c(-c2ncco2)c1	0.08	119000	318	66000	362000	–
Cc1cc(C)c(NC(=O)c2sccc2S(=O)(=O)Nc2onc(C)c2Cl)c(C)c1CO	–	–	–	2400	–	–
Cc1cc(C)c(NC(=O)c2sccc2S(=O)(=O)Nc2onc(C)c2Cl)c(-c2ccccc2)c1	1.47	1900	–	–	–	–
Cc1cc(C)c(NC(=O)c2sccc2S(=O)(=O)Nc2onc(C)c2Cl)c(S(=O)(=O)C(C)C)c1	0.05	8800	–	–	–	–
CCCS(=O)(=O)c1cc(C)cc(C)c1NC(=O)c1sccc1S(=O)(=O)Nc1onc(C)c1Cl	0.06	6100	78	2900	5900	–
Cc1cc(C)c(NC(=O)c2sccc2S(=O)(=O)Nc2onc(C)c2Cl)c(C(=O)c2ccccc2)c1	0.39	46000	237	33400	141000	–
Cc1cc(C)c(NC(=O)c2sccc2S(=O)(=O)Nc2onc(C)c2Cl)c(C(=O)O)c1	2.62	600	–	–	–	–
Cc1cc(C)c(NC(=O)c2sccc2S(=O)(=O)Nc2onc(C)c2Cl)c(C#N)c1C	0.05	608000	307	45700	373000	–
Cc1cc(C)c(NC(=O)c2sccc2S(=O)(=O)Nc2onc(C)c2Cl)c(C(=O)N(C)C)c1	0.07	12300	71.4	10900	27200	–
Cc1cc(-c2ncco2)cc(C)c1NC(=O)c1sccc1S(=O)(=O)Nc1onc(C)c1Cl	1.27	1900	–	–	–	–
CC(=O)OCc1c(C)cc(C)c(NC(=O)c2sccc2S(=O)(=O)Nc2onc(C)c2Cl)c1C	–	–	–	3800	–	–
